This note sets out measurements from ChEMBL document CHEMBL3992509, “Discovery of a Highly Potent, Selective, and Metabolically Stable Inhibitor of Receptor-Interacting Protein 1 (RIP1) for the Treatment of Systemic Inflammatory Response Syndrome” (J Med Chem, 2017).

Data set [1] has as its system Mus musculus. As to the kind of experiment: Protection against TNFalpha-induced spleen damage in C57BL/6J mouse assessed as reduction in macrophages infiltration at 0.3 to 3 mg/kg, ip pretreated for 17 mins followed by TNFalpha injection and subsequent compound treatment once in every 12 hrs measured 24 hrs post TNFalpha injection by hematoxylin and eosin staining based assay. The format is functional, organism-based. The method in brief:
(§1)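 Mice given mTNFα IV; compound 0.3, 1, 3 mg/kg IP 17 min before and every 12 h. Killed 24 h post-TNFα. Organs fixed 24 h in 10% neutral buffered formalin, paraffin-embedded, 5-μm sections, H&E stained; ×200, at least three mice each.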

The test system of data set [2] is Mus musculus. As to the kind of experiment: Protection against TNFalpha-induced spleen damage in C57BL/6J mouse assessed as reduction in immune cell infiltration at 0.3 to 3 mg/kg, ip pretreated for 17 mins followed by TNFalpha injection and subsequent compound treatment once in every 12 hrs measured 24 hrs post TNFalpha injection by hematoxylin and eosin staining based assay. The format is functional, organism-based. In short, it runs like this: as §1

Data set [3] deals with Mus musculus. As to the kind of experiment: Protection against TNFalpha-induced multiorgan damage in C57BL/6J mouse assessed as serum amylase level at 0.3 to 3 mg/kg, ip pretreated for 17 mins followed by TNFalpha injection and subsequent compound treatment once in every 12 hrs measured 24 hrs post TNFalpha injection. The data set is classed as functional, organism-based. The method in brief:
(§2)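 C57BL/6 mice given 4 μg mTNFα (~0.18 mg/kg) IV. Compound 0.3, 1, 3 mg/kg IP 17 min before and then every 12 h; vehicle controls. Blood taken 12 h and 24 h after TNFα. Assays: IL-6 and IL-1β; serum LDH, CK, AST, creatinine, BUN, amylase.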

Another data set concerns the target T1, Cytochrome P450 1A2 (Homo sapiens, UniProt P05177).
T1 sequence (P05177 whole entry): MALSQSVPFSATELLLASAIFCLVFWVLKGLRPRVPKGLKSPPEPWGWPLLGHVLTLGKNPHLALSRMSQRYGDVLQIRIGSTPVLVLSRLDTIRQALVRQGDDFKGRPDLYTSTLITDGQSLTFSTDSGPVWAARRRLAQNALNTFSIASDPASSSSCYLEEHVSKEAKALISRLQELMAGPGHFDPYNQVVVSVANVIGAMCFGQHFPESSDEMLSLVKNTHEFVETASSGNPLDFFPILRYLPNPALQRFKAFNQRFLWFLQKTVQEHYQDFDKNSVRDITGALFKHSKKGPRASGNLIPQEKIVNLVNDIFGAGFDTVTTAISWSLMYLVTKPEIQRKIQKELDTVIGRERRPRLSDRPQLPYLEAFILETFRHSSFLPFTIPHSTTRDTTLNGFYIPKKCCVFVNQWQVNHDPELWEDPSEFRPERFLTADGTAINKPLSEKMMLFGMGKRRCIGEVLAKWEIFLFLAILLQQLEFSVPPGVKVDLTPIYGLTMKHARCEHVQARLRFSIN
Put plainly: Inhibition of CYP1A2 (unknown origin). The format is ADME.

Another data set concerns Brain. Put plainly: Drug uptake in C57BL/6J mouse brain at 20 mg/kg, iv after 2 hrs by LC-MS/MS analysis. The data set is classed as ADME, organism-based. The conditions noted are these: in vivo.
Data set [4] deals with Indoleamine 2,3-dioxygenase 1 (Homo sapiens, UniProt P14902). As to the kind of experiment: Inhibition of recombinant human IDO expressed in Escherichia coli assessed as reduction in kynurenine production at 200 uM using L-tryptophan as substrate after 3 hrs by methylene blue dye based assay. In short, it runs like this: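 Reaction mix: 50 mM MES pH 6.5, 20 mM ascorbate, 2250 U/mL catalase, 10 μM methylene blue, 200 μM L-Trp, 100 nM recombinant IDO, 200 μM compound or DMSO. Incubated 37 °C for 3 h; kynurenine colour read at 321 nm.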

The subject of data set [5] is Mus musculus. As to the kind of experiment: Protection against TNFalpha-induced multiorgan damage in C57BL/6J mouse assessed as serum creatinine level at 0.3 to 3 mg/kg, ip pretreated for 17 mins followed by TNFalpha injection and subsequent compound treatment once in every 12 hrs measured 24 hrs post TNFalpha injection. The data set is classed as functional, organism-based. The method in brief:
as §2

The target of data set [6] is T2, Receptor-interacting serine/threonine-protein kinase 1 (Homo sapiens) (UniProt Q13546).
T2 sequence (whole entry): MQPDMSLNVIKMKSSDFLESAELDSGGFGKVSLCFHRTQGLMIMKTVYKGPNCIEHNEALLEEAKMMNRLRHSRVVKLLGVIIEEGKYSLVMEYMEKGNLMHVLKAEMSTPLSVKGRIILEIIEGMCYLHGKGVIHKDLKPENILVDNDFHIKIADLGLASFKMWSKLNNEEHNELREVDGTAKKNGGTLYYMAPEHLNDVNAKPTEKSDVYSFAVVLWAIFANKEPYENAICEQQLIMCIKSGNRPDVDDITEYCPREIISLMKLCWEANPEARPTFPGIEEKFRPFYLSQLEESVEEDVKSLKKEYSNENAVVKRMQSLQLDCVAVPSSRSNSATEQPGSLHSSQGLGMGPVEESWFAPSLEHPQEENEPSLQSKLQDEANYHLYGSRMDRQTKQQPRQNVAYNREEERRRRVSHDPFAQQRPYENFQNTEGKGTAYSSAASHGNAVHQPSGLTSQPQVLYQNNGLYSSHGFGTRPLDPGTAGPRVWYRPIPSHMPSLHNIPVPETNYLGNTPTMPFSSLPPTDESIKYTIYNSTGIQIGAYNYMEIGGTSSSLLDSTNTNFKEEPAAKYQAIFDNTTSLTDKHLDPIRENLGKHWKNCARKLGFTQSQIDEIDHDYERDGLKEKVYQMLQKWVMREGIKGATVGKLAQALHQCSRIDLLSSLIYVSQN
As to the kind of experiment: Inhibition of TNFalpha/z-VAD-FMK-induced RIP1 phosphorylation in human HT-29 cells by Western blot method. The format is cell-based. A general note: Immunoblotting shows a protein as a band on a membrane.

The test system of data set [7] is Mus musculus. Put plainly: Protection against TNFalpha-induced multiorgan damage in C57BL/6J mouse assessed as inhibition of TNFalpha-induced increase in IL-6 level at 0.3 to 3 mg/kg, ip pretreated for 17 mins followed by TNFalpha injection and subsequent compound treatment once in every 12 hrs measured after 12 hrs. The format is functional, organism-based. In short, it runs like this: as §2

The target of data set [8] is Receptor-interacting serine/threonine-protein kinase 3 (Homo sapiens) (UniProt Q9Y572). As to the kind of experiment: Inhibition of full length recombinant human N-terminal GST-tagged RIP3 expressed in baculovirus infected sf9 cells at 10 uM using MBP as substrate preincubated for 15 mins followed by MBP/ATP mixture addition measured after 90 mins by ADP-Glo kinase assay. Background: ADP-Glo first removes unused ATP, then detects ADP through luciferase.

The nature of data set [9]: Apparent permeability from basolateral to apical side in MDCK cells harboring MDR1. The data set is classed as ADME, cell-based, Canis lupus familiaris. The conditions noted are these: dog. The method in brief: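 Permeability measured in MDCK-MDR1 cell monolayers in both directions, apical-to-basolateral and basolateral-to-apical; efflux ratio derived from the two Papp values.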

For data set [10], the system named is Mus musculus. As to the kind of experiment: Protection against TNFalpha-induced multiorgan damage in C57BL/6J mouse assessed as serum CK-MB level at 0.3 to 3 mg/kg, ip pretreated for 17 mins followed by TNFalpha injection and subsequent compound treatment once in every 12 hrs measured 24 hrs post TNFalpha injection. The data set is classed as functional, organism-based. The method in brief: as §2

Data set [11] relates to Mus musculus. Put plainly: Protection against TNFalpha-induced multiorgan damage in C57BL/6J mouse assessed as serum LDH level at 0.3 to 3 mg/kg, ip pretreated for 17 mins followed by TNFalpha injection and subsequent compound treatment once in every 12 hrs measured 24 hrs post TNFalpha injection. The data set is classed as functional, organism-based. In short, it runs like this:
as §2

The target of the next data set is Cytochrome P450 2C9 (Homo sapiens, UniProt P11712). Put plainly: Inhibition of CYP2C9 (unknown origin). The format is ADME.
The nature of data set [12]: Half life in mouse liver microsomes in presence of NADPH by LC-MS/MS analysis. The data set is classed as ADME, microsome.

The source made the active and inactive calls.

Sequence of Receptor-interacting serine/threonine-protein kinase 3 (Homo sapiens) (Q9Y572 whole entry, looked up): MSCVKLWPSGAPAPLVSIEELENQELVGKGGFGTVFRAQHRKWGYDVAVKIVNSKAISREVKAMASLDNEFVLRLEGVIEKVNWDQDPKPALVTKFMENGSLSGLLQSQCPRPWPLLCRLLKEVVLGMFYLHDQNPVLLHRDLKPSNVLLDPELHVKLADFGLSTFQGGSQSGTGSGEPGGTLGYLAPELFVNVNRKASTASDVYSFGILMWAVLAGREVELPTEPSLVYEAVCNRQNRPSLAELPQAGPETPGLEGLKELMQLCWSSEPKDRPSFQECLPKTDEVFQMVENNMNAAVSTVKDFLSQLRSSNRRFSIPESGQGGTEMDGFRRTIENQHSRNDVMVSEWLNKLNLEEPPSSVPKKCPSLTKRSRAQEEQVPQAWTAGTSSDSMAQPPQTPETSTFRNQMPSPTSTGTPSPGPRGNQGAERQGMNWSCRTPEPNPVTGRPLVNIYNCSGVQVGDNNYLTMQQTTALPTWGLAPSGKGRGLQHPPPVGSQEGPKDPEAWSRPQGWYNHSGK
Sequence of Indoleamine 2,3-dioxygenase 1 (P14902 whole entry): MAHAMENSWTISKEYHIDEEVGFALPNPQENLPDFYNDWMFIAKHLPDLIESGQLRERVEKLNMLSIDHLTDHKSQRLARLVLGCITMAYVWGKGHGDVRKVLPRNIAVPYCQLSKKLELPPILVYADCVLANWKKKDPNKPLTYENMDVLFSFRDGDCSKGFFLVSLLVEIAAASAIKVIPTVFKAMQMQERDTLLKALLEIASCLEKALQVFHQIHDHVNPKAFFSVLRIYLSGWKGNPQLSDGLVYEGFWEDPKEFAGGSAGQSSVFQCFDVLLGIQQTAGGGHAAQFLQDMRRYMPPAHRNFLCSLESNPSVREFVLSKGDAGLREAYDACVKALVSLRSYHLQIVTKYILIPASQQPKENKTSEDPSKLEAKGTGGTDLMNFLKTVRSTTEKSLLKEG
Sequence of Cytochrome P450 2C9 (P11712 whole entry): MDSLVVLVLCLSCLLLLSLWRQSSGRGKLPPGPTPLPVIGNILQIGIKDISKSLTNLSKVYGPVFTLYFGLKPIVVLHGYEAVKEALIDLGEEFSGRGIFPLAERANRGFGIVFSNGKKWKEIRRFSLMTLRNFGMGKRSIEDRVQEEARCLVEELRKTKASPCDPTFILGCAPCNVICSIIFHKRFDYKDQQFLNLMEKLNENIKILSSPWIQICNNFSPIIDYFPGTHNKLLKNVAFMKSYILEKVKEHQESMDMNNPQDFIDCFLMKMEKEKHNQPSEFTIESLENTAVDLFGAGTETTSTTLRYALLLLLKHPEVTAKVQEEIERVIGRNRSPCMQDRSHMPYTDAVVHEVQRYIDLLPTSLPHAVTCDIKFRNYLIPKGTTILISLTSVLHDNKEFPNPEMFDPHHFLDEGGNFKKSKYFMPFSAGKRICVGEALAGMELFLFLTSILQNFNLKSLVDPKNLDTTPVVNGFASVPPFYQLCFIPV

With `CCC(C)(C)C(=O)N(O)Cc1ccccc1`, the result in the data set on Mus musculus [1], in the data set with Mus musculus [2], in the data set with Mus musculus [3], in the data set with Mus musculus [5], in the data set with Mus musculus [10] and in the data set on Mus musculus [11] was Active. The IC50 against Cytochrome P450 1A2 and at Cytochrome P450 2C9 was greater than 50 µM in each case. The Drug uptake entry in the data set on Brain was “Active”. The “inhibition (INH)” value in data set [4] is given as “Not Active”. Further, the inhibition result (in data set [6]; in the data set on Mus musculus [7]) was “Active” throughout. Also, the inhibition result in [8] was “inactive”. In addition, the apparent permeability from basolateral to apical (Papp B→A) (in general, the apparent permeability from the basolateral to the apical side of a cell layer) in [9] was greater than 30 ×10⁻⁶ cm/s. The half-life (commonly the time needed for the level to fall by half in the phase considered) in data set [12] stood at 35.5 min.
